From ChEMBL document CHEMBL4422635, “Structure-Based Discovery of a Subtype-Selective Inhibitor Targeting a Transient Receptor Potential Vanilloid Channel” (J Med Chem, 2019)
Calls of active or inactive are those of the source. The calls are words filed in the database; no cut-off is given here.

Legend:
Format in all cases: cell-based
Mus musculus = species on record: Mus musculus; test: Antagonist activity at mouse LPA-induced TRPV2/LPAR1 expressed in HEK293T cells assessed as inhibition of 2-APB evoked currents at 1 uM after 3 mins in presence of AM966 by whole-cell patch clamp assay
Outline: (§1)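 Whole-cell voltage clamp of transiently transfected HEK293T cells co-expressing GFP, recorded 36-96 h post-transfection. Hold -60 mV; pipettes 3-7 MΩ. Bath 165 mM NaCl, 10 mM HEPES pH 7.3; pipette 140 mM KCl, 10 mM HEPES pH 7.3. Room temperature (~25 °C). IC50 from Hill fits of I/I0, the current ratio after vs before inhibitor; mean ± SEM.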

[1] = test system: T1, Transient receptor potential cation channel subfamily V member 2 (Mus musculus), Q9WTR1 [F467A]; test: Antagonist activity at mouse TRPV2 F467A mutant expressed in HEK293T cells assessed as inhibition of 2-APB evoked currents at -60 mV holding potential by whole-cell patch clamp assay; outline: as §1
T1 sequence (whole entry): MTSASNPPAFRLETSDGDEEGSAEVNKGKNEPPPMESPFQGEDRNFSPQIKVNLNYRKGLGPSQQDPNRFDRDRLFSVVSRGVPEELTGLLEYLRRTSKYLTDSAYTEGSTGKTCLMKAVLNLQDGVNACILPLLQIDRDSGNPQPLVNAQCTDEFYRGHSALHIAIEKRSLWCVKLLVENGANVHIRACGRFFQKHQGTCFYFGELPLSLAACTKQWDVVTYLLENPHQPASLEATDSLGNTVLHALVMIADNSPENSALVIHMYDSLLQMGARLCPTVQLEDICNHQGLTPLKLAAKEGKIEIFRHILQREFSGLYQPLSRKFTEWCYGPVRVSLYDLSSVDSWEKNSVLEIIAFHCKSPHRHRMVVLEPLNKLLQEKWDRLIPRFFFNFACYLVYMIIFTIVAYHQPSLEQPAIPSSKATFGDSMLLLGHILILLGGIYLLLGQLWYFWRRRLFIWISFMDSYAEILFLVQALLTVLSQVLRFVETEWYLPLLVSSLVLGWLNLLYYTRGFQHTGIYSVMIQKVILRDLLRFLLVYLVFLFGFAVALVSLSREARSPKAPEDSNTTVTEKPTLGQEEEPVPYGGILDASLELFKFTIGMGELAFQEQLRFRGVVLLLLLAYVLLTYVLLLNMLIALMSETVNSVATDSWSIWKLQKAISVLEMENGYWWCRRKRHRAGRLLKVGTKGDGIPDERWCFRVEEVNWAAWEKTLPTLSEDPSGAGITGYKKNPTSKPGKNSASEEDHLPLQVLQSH

PC-3M = test: Cytotoxicity against human PC3M cells assessed as reduction in cell viability up to 20 uM after 48 hrs by SRB assay
Outline: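 PC-3M cells kept in RPMI 1640 with 10% FBS at 37 °C, 5% CO2.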

Homo sapiens = species on record: Homo sapiens; test: Inhibition of LPA-induced TRPV2/LPAR1 mediated cell migration in human PC3M cells at 0.1 uM after 24 hrs by transwell migration assay
[2] = molecular target: T2, Transient receptor potential cation channel subfamily V member 2 (Homo sapiens) (UniProt Q9Y5S1); test: Antagonist activity at TRPV2 in human PC3M cells assessed as inhibition of LPA-induced intracellular calcium levels at 100 uM Fluo-4 AM-based fluorescence assay
T2 sequence (whole entry): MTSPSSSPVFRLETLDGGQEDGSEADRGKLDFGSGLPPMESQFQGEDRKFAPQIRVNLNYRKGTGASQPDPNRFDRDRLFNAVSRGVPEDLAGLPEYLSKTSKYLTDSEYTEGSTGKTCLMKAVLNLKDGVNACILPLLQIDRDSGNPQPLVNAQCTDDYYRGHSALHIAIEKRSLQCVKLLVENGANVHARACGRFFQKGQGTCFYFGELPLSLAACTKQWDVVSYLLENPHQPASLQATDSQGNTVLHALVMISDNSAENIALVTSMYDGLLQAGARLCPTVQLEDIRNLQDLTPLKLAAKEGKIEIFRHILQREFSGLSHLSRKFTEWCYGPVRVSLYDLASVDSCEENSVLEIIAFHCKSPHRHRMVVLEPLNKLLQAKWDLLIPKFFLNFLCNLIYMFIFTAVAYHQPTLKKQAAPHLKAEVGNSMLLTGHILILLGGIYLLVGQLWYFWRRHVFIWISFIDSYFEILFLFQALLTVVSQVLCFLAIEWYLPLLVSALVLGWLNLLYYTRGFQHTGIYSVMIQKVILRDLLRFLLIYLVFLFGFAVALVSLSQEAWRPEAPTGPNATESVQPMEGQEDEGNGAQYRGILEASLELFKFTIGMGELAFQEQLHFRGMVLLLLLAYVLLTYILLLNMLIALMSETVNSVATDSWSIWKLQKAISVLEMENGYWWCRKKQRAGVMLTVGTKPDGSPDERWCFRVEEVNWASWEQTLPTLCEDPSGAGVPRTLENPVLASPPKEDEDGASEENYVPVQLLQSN
Outline: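 PC-3M cells cultured 24 h, loaded with 2 μM Fluo-4 AM in HBSS for 45 min at 37 °C, then compound added. Cytoplasmic Ca2+ rise read as relative fluorescence at ex 485 / em 525 nm.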

[3] = test system: Transient receptor potential cation channel subfamily V member 1 (Mus musculus), Q704Y3 [T551L]; test: Antagonist activity at mouse TRPV1 T551L mutant expressed in HEK293T cells assessed as inhibition of 2-APB evoked currents at > 1 uM at -60 mV holding potential by whole-cell patch clamp assay; outline: as §1
Transient receptor potential cation channel subfamily V member 1 (Mus musculus), Q704Y3 [T551L], sequence (Q704Y3 whole entry T551L): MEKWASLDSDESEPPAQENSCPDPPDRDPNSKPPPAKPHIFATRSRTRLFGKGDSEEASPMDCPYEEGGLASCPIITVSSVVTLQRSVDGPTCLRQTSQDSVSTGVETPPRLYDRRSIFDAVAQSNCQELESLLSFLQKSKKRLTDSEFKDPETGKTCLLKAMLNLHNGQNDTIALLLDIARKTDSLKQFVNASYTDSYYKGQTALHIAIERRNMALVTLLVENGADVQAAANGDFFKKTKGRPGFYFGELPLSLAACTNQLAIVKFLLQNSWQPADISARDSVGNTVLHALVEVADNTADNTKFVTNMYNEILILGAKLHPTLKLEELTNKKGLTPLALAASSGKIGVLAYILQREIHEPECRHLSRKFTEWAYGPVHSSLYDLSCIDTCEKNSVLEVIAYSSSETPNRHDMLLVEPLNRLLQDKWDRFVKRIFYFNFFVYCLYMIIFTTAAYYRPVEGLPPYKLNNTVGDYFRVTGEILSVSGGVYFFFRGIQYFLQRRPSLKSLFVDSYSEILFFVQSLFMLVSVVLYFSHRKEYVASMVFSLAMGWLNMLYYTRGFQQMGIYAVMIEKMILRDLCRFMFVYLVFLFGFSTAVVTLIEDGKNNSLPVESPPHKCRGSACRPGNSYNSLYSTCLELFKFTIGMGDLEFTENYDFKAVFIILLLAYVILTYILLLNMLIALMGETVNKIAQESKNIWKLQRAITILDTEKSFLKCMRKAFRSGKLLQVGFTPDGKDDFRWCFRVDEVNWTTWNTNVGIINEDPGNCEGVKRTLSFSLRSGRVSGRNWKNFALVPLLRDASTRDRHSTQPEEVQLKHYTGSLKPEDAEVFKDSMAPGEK

inhibition [1]: inactive
inhibition [2]: Active
inhibition [3]: Active
SMILES: CCCN(C)c1cc(C(F)(F)F)nc(SCCC(=O)NCc2ccco2)n1
inhibition (Mus musculus): inactive
Activity (PC-3M): Non-Toxic
inhibition (Homo sapiens): Active
